Our source for the fold change (FC), IC50 and Activity values is ChEMBL document CHEMBL4321796, “Proteolysis Targeting Chimeras for the Selective Degradation of Mcl-1/Bcl-2 Derived from Nonselective Target Binding Ligands” (J Med Chem, 2019).

Activity calls are given as the source filed them. The calls are words filed in the database; no cut-off is given here.

Experiment [1] addresses T1, Protein cereblon/Apoptosis regulator Bcl-2 (Homo sapiens, UniProt P10415+Q96SW2). Nature of the experiment: Induction of CRBN-mediated Bcl-2 degradation in human HeLa cells assessed as relative abundance at 1 uM after 12 hrs by Western blot analysis (reference value: 1). It is filed as cell-based. (In general: In western blotting, separated proteins are transferred to a membrane and probed.)

Experiment [2] concerns the target T2, Protein cereblon/Induced myeloid leukemia cell differentiation protein Mcl-1 (Homo sapiens, UniProt Q07820+Q96SW2). As to the kind of experiment: Induction of CRBN-mediated Mcl-1 degradation in human HeLa cells assessed as relative abundance at 1 uM after 12 hrs by Western blot analysis (reference value: 1). In kind it is cell-based.
Experiment [3] concerns the target Induced myeloid leukemia cell differentiation protein Mcl-1 (Homo sapiens, UniProt Q07820). Nature of the experiment: Inhibition of biotinylated Bim peptide (81 to 106 residues) binding to His-tagged human Mcl-1 expressed in Escherichia coli BL21 (DE3) cells preincubated for 1 hr followed by biotinylated Bim peptide addition measured after 2 hrs by ELISA. The method in brief:
(§1)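 Inhibitor serially diluted (100–0.1 µM) from 10 mM DMSO stock, preincubated 1 h with 200 nM His-tagged protein in PBS (final DMSO 4%), then added 2 h to streptavidin plates holding biotin-Bim (plated at 0.09 mg/mL). Incubations at 4 °C. Detection with HRP anti-His, TMB 30 min, H2SO4 stop, A450. IC50 averaged from three independent experiments, with SD.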
(In general: In an ELISA, binding on a coated surface is turned into a signal by an enzyme label.)

Experiment [4] deals with T1, Protein cereblon/Apoptosis regulator Bcl-2. Nature of the experiment: Induction of CRBN-mediated Bcl-2 degradation in human HeLa cells assessed as relative abundance at 10 uM after 12 hrs by Western blot analysis (reference value: 1). In kind it is cell-based.
For experiment [5], the target named is T2, Protein cereblon/Induced myeloid leukemia cell differentiation protein Mcl-1. Nature of the experiment: Induction of CRBN-mediated Mcl-1 degradation in human HeLa cells assessed as relative abundance at 10 uM after 12 hrs by Western blot analysis (reference value: 1). In kind it is cell-based.
Experiment [6] addresses Apoptosis regulator Bcl-2 (Homo sapiens, UniProt P10415). Nature of the experiment: Inhibition of biotinylated Bim peptide (81 to 106 residues) binding to His-tagged human Bcl-2 expressed in Escherichia coli BL21 (DE3) cells preincubated for 1 hr followed by biotinylated Bim peptide addition measured after 2 hrs by ELISA. The method in brief: as §1
Experiment [7] concerns the target T1, Protein cereblon/Apoptosis regulator Bcl-2. Nature of the experiment: Induction of CRBN-mediated Bcl-2 degradation in human HeLa cells at 10 uM after 12 hrs by Western blot analysis relative to control. In kind it is cell-based.
Experiment [8] concerns the target T2, Protein cereblon/Induced myeloid leukemia cell differentiation protein Mcl-1. Nature of the experiment: Induction of CRBN-mediated Mcl-1 degradation in human HeLa cells at 10 uM after 12 hrs by Western blot analysis relative to control. It is filed as cell-based.
Experiment [9] has the same target. Nature of the experiment: Induction of CRBN-mediated Mcl-1 degradation in human HeLa cells assessed as formation of ubiquitin adducts of Mcl-1 at 1 to 10 uM after 12 hrs by Western blot analysis. In kind it is cell-based.
Experiment [10] has as its system NCI-H23. Nature of the experiment: Cytotoxicity against human H23 cells incubated for 24 hrs by CCK8 assay. In kind it is functional, cell-based. The method in brief:
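H23 cells seeded at 4 × 10^4 per mL in RPMI with 10% FBS, L-glutamine and pen/strep. Treated 24 h at various concentrations or with DMSO vehicle (0.05%). Viability read by CCK8 and normalized against cell-free background and untreated cultures; mean ± s.e.m., n=3.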
Background: Tetrazolium dyes change colour on reduction, which living cells bring about.

Experiment [11] concerns the target T2, Protein cereblon/Induced myeloid leukemia cell differentiation protein Mcl-1. Nature of the experiment: Protac activity at CRBN/Mcl-1 in human HeLa cell lysates assessed as ternary complex formation by Western blot analysis based pull-down assay. It is filed as subcellular. The following applies: Lysate. In a few lines: (§2)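 HeLa lysate (25×10^6 cells, 1% Triton X-100 IP buffer), 1 mg total protein, incubated overnight with 1 µg CRBN antibody across a compound concentration gradient. Capture on protein A+G agarose, three Triton washes, boiled in loading buffer. Mcl-1, Bcl-2 and CRBN detected by immunoblotting. n=3 independent samples.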

The target of experiment [12] is T1, Protein cereblon/Apoptosis regulator Bcl-2. As to the kind of experiment: Protac activity at CRBN/Bcl-2 in human HeLa cell lysates assessed as ternary complex formation by Western blot analysis based pull-down assay. In kind it is subcellular. As to conditions: Lysate. The method in brief: as §2
For experiment [13], the target named is T2, Protein cereblon/Induced myeloid leukemia cell differentiation protein Mcl-1. Nature of the experiment: Induction of CRBN-mediated Mcl-1 degradation in human HeLa cells assessed as Mcl-1 level at 10 uM after 12 hrs by Western blot analysis. In kind it is cell-based.
For experiment [14], the target named is T1, Protein cereblon/Apoptosis regulator Bcl-2. Nature of the experiment: Induction of CRBN-mediated Bcl-2 degradation in human HeLa cells assessed as reduction in Bcl-2 level at 10 uM after 12 hrs by Western blot analysis. In kind it is cell-based.

T1 sequence (P10415 whole entry, looked up): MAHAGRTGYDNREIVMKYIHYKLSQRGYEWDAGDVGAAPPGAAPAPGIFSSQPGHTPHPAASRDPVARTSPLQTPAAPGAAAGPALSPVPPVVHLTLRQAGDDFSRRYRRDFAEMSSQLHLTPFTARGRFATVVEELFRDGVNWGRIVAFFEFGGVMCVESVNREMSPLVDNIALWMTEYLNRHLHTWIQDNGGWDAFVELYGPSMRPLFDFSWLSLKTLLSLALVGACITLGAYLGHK
T1 sequence (Q96SW2 whole entry, looked up): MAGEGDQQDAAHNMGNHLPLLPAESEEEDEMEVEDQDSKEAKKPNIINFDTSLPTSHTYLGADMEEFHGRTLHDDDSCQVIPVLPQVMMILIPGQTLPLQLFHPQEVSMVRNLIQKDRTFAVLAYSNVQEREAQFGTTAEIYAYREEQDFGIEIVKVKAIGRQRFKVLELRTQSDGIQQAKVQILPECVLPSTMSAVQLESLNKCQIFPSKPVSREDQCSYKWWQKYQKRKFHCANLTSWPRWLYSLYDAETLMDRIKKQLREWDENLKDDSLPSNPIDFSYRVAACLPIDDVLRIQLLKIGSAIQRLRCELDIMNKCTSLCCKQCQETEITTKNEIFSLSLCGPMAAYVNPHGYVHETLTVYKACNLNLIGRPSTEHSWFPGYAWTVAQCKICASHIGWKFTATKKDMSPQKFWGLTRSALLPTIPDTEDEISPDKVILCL
Chain of Apoptosis regulator Bcl-2 (P10415 whole entry, the tested form may be a part): as the sequence (P10415 whole entry, looked up) above
T2 sequence (Q07820 whole entry, looked up, the tested form may be a part): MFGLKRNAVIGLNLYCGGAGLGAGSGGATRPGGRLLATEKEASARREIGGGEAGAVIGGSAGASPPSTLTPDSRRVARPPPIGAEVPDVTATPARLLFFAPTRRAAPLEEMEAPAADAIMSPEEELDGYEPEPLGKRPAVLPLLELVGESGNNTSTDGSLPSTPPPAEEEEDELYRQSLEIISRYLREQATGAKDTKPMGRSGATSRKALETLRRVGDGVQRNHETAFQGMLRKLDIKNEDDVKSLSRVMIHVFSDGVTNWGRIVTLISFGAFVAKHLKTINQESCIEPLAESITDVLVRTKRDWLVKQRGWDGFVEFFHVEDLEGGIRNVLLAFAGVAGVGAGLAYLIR
T2 sequence (Q96SW2 whole entry, looked up, the tested form may be a part): as the sequence (Q96SW2 whole entry, looked up) above
Chain of Induced myeloid leukemia cell differentiation protein Mcl-1 (Q07820 whole entry, the tested form may be a part): as the sequence (Q07820 whole entry, looked up, the tested form may be a part) above

For orientation: IC50 means the concentration needed to halve the response being measured. A low value points to higher potency. For the compound `O=C(CCCCCNc1cccc2c1C(=O)N(C1CCC(=O)NC1=O)C2=O)NCCCCCCNC(=O)CCCCC(=O)NCCN1C(=O)c2cccc3c(Sc4ccc(Br)cc4)ccc(c23)C1=O` (stereo not given), the fold change (FC) was determined as 1 in experiment [1], 1 in experiment [2], 0.9 in experiment [4] and 0.9 in experiment [5]. Besides, the IC50 in experiment [3] came out at 15.1 µM; in experiment [6] it was 13.5 µM.

For `N#CC1=C(NCCC(=O)NCCCCCC(=O)NCCCCCCNc2cccc3c2C(=O)N(C2CCC(=O)NC2=O)C3=O)c2ccc(Sc3ccc(Br)cc3)c3cccc(c23)C1=O` (stereo not given), the fold change (FC) stood at 1.1 in experiment [1], 1.2 in [2], 1 in experiment [4] and 1.5 in experiment [5]. For the same compound, the IC50 in experiment [3] was determined as 16 µM; in experiment [6] it was 11.6 µM. The Activity in [7] and in experiment [8] was under 20% throughout. In addition, the result in experiment [9] was inactive.

With `O=C(CCCCC(=O)NCCN1C(=O)c2cccc3c(Sc4ccc(Br)cc4)ccc(c23)C1=O)NCCCCNc1cccc2c1C(=O)N(C1CCC(=O)NC1=O)C2=O` (stereo not given), the fold change (FC) in experiment [1] came to 1; in experiment [2] it was 1; in experiment [4], 1; in experiment [5] it was 0.9. Moreover, the IC50 in [3] came out at 1.51 µM; in [6] it was 10 µM.

On to `Cc1nn(C)c(COc2ccc(N3CCN(S(=O)(=O)N(C)C)CC3)cc2)c1-c1cccc2c(CCCOc3cccc4ccccc34)c(C(=O)O)n(CCN3CCOCC3)c12`, for which the outcome in experiment [10] was Active.

As to `N#CC1=C(NCCC(=O)NCCOCCOCCNc2cccc3c2C(=O)N(C2CCC(=O)NC2=O)C3=O)c2ccc(Sc3ccc(Br)cc3)c3cccc(c23)C1=O` (stereo not given), the fold change (FC) in experiment [1] was found to be 1; in experiment [2] it was 1.8; in experiment [4], 1; in experiment [5] it was 2.2. Besides, the values for the IC50 in experiment [3] and in experiment [6] were 2.29 µM and 2.24 µM, respectively. Besides, the Activity in [7] and in experiment [8] was under 20% in each case. In addition, the result in experiment [9] was inactive.

Regarding `O=C(CCCCC(=O)NCCN1C(=O)c2cccc3c(Sc4ccc(Br)cc4)ccc(c23)C1=O)NCCCCCCCCNc1cccc2c1C(=O)N(C1CCC(=O)NC1=O)C2=O` (stereo not given), the fold change (FC) in experiment [1] amounted to 0.9; in experiment [2], 1; in [4], 0.9; in experiment [5] it was 1. For the same compound, the IC50 in [3] was found to be 5.4 µM; in [6], 7.66 µM.

In the case of `COC(=O)CCNC1=C(C#N)C(=O)c2cccc3c(Sc4ccc(Br)cc4)ccc1c23`, the results for the IC50 in experiment [3] and in [6] were 3.46 µM and 4.52 µM, respectively.

As for `N#CC1=C(NCCC(=O)NCCNc2cccc3c2C(=O)N(C2CCC(=O)NC2=O)C3=O)c2ccc(Sc3ccc(Br)cc3)c3cccc(c23)C1=O` (stereo not given), the fold change (FC) in [1], in experiment [2], in experiment [4] and in [5] was 1 each time. The figures for the IC50 in experiment [3] and in experiment [6] were 10.6 µM and 10.5 µM, respectively. Besides, the Activity in [7] and in [8] was under 20% throughout.

For the compound `O=C(CCCCC(=O)NCCN1C(=O)c2cccc3c(Sc4ccc(Br)cc4)ccc(c23)C1=O)NCCNc1cccc2c1C(=O)N(C1CCC(=O)NC1=O)C2=O` (stereo not given), the fold change (FC) in experiment [1], in experiment [2], in experiment [4] and in experiment [5] was 1 in each case. Also, the results for the IC50 in experiment [3] and in experiment [6] were 7.89 µM and 15.2 µM, respectively.

For `COC(=O)CCCCC(=O)NCCN1C(=O)c2cccc3c(Sc4ccc(Br)cc4)ccc(c23)C1=O`, the figures for the IC50 in [3] and in experiment [6] were 5.95 µM and 4.78 µM, respectively.

As for `N#CC1=C(NCCC(=O)NCCCCNc2cccc3c2C(=O)N(C2CCC(=O)NC2=O)C3=O)c2ccc(Sc3ccc(Br)cc3)c3cccc(c23)C1=O` (stereo not given), the fold change (FC) in experiment [1] was 1; in experiment [2], 0.9; in experiment [4], 1; in experiment [5], 0.8. Moreover, the IC50 worked out at 9.95 µM in experiment [3] and 9.71 µM in experiment [6]. Moreover, the Activity in [7] and in experiment [8] was under 20% throughout.

As for `N#CC1=C(NCCC(=O)NCCCCCCNc2cccc3c2C(=O)N(C2CCC(=O)NC2=O)C3=O)c2ccc(Sc3ccc(Br)cc3)c3cccc(c23)C1=O` (stereo not given), the fold change (FC) came out at 1 in [1], 0.9 in [2], 1.1 in experiment [4] and 0.8 in [5]. Also, the IC50 in experiment [3] worked out at 7.65 µM; in experiment [6], 1.94 µM. Moreover, the Activity in experiment [7] and in experiment [8] was under 20% each time. Further, the result in experiment [11] and in experiment [12] was inactive.

For the compound `CC(C)(C)c1ccc(C(=O)NCCN2C(=O)c3cccc4c(Sc5ccc(Br)cc5)ccc(c34)C2=O)cc1`, the figures for the IC50 in experiment [3] and in experiment [6] were 4.45 µM and 3.18 µM, respectively. Also, the result in experiment [7], in experiment [8], in experiment [13] and in experiment [14] was inactive. Also, the fold change (FC) in experiment [4] and in experiment [5] was 1 in each case. Further, the result in experiment [10] was Active.

Turning to `N#CC1=C(C#N)c2ccc(Sc3ccc(Br)cc3)c3cccc(c23)C1=O`, the IC50 worked out at 2.03 µM in [3] and 2.31 µM in experiment [6]. For the same compound, the result in [7], in [8], in experiment [13] and in experiment [14] was inactive. Also, the fold change (FC) in experiment [4] and in [5] was 1 throughout.
